Results on one compound are retold here after ChEMBL document CHEMBL1157608, “The discovery of 4-{1-[({2,5-dimethyl-4-[4-(trifluoromethyl)benzyl]-3-thienyl}carbonyl)amino]cyclopropyl}benzoic acid (MK-2894), a potent and selective prostaglandin E2 subtype 4 receptor antagonist” (J Med Chem, 2010).

By half-life is commonly meant the time needed for the level to fall by half in the phase considered. By Ki is commonly meant a dissociation constant, usually derived from enzyme kinetics or from competition with a known ligand. In general, EC50 refers to the concentration that produces a half-maximal response. For orientation: ED50 means the midpoint of the dose-response relation. One may read the IC50 as the concentration needed to halve the response being measured. As a reminder, the bioavailability is the share of a dose that reaches the circulation, judged against a reference dose that is usually intravenous. Usually Cmax stands for the highest concentration seen after dosing.

SMILES strings stand for the structures. Calls of active or inactive are those of the source.

Data set [1] in a line: Half life in Sprague-Dawley rat at 5 mg/kg, iv. It counts as ADME, organism-based. Set-up: dose 5 mg/kg, route intravenous. The settings on record: in vivo. An outline of the steps:
(§1)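 Overnight-fasted animals dosed po in 0.5% methocel or iv in 60% PEG 200; plasma from serial blood samples stored at -10 °C, protein-precipitated with equal volume acetonitrile/0.1% formic acid, analysed by LC/MS/MS with internal standard against spiked blank-plasma standards; Cmax from po data, half-life from iv data.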

The subject of data set [2] is Cynomolgus monkey. In words: Half life bioavailability in cynomolgus monkey at 1 mg/kg, iv. It counts as ADME, organism-based, Macaca fascicularis. The settings on record: in vivo. In short, it runs like this: as §1
The nature of data set [3]: Plasma clearance in Sprague-Dawley rat at 20 mg/kg, po and 5 mg/kg, iv. It counts as ADME, organism-based. In short, it runs like this:
as §1

Data set [4] has as its target T1, Prostaglandin E2 receptor EP1 subtype (Rattus norvegicus, UniProt P70597).
T1 sequence (P70597 whole entry): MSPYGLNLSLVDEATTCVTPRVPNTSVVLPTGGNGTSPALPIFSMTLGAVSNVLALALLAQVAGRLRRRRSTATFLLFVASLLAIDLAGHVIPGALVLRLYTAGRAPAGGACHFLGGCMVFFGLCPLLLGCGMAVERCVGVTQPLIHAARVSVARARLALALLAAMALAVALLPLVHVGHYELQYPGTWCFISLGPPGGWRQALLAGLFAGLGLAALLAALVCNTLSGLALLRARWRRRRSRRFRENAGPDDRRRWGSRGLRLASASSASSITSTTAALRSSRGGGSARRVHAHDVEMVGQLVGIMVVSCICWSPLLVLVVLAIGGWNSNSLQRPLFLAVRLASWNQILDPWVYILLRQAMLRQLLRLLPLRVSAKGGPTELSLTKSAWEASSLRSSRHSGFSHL
Nature of the data set: Displacement of [3H]PGE2 from rat EP1 receptor expressed in HEK293-EBNA cells by scintillation counting. It is filed as cell-based. In short, it runs like this: (§2)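 Radioligand binding on membranes from HEK 293(EBNA) clonal lines overexpressing each prostanoid receptor, using the respective 3H-prostaglandin or thromboxane ligand; EP4 binding also run with 10% human serum; Ki as means of at least three experiments (rEP2, rEP3 n = 1).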
(In general: Displacement assays read how much labelled ligand stays bound in the presence of the test substance.)

Data set [5] has as its target T2, Prostaglandin E2 receptor EP1 subtype (Homo sapiens, UniProt P34995).
T2 sequence (P34995 whole entry): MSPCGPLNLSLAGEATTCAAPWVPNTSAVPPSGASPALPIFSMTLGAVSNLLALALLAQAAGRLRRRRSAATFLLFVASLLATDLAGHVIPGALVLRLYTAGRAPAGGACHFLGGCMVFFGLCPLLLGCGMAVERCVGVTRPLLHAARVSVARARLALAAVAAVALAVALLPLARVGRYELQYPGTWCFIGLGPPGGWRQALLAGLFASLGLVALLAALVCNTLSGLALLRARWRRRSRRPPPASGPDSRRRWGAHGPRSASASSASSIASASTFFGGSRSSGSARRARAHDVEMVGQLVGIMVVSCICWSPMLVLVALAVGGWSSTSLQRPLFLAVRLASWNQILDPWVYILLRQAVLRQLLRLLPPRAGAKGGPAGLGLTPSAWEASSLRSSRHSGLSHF
In words: Displacement of [3H]PGE2 from human EP1 receptor expressed in HEK293-EBNA cells by scintillation counting. It is filed as cell-based. An outline of the steps: as §2

The target of data set [6] is Prostaglandin E2 receptor EP2 subtype (Homo sapiens, UniProt P43116). In words: Displacement of [3H]PGE2 from human EP2 receptor expressed in HEK293-EBNA cells by scintillation counting. It is filed as cell-based. An outline of the steps:
as §2

The target of data set [7] is Prostaglandin E2 receptor EP4 subtype (Rattus norvegicus, UniProt P43114). Nature of the data set: Displacement of [3H]PGE2 from rat EP4 receptor expressed in HEK293-EBNA cells by scintillation counting. It is filed as cell-based. An outline of the steps: as §2
Sequence of Prostaglandin E2 receptor EP4 subtype (Rattus norvegicus, UniProt P43114) (P43114 whole entry): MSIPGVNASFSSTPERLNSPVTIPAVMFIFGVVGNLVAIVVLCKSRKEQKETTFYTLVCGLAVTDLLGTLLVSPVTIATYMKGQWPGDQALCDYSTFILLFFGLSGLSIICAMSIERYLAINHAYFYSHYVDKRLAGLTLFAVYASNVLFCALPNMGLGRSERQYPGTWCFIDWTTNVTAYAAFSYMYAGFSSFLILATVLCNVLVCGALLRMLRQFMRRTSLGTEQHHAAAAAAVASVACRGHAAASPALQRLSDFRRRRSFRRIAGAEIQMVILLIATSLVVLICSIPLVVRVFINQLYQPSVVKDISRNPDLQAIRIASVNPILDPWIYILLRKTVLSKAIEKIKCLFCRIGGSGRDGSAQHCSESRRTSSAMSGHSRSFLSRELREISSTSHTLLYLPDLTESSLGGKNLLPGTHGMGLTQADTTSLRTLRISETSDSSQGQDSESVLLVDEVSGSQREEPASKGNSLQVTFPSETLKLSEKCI
Data set [8] can be described thus: Volume of distribution at steady state in Beagle dog at 5 mg/kg, po and 1 mg/kg, iv. It counts as ADME, organism-based, Canis lupus familiaris. The settings on record: in vivo, read-out: Vdss. In short, it runs like this: as §1
Data set [9] concerns the target Prostaglandin F2-alpha receptor (Homo sapiens, UniProt P43088). In words: Displacement of [3H]PGF2alpha from human FP receptor expressed in HEK293-EBNA cells by scintillation counting. It counts as cell-based. An outline of the steps: as §2
The nature of data set [10]: Half life in Beagle dog at 1 mg/kg, iv. It counts as ADME, organism-based, Canis lupus familiaris. Also on record: dose 1 mg/kg, route intravenous. To be noted: in vivo. An outline of the steps: as §1
In data set [11] the test system is Rattus norvegicus. Nature of the data set: Analgesic activity in po dosed Sprague-Dawley rat assessed as inhibition of carrageenan-induced mechanical hyperalgesia.
The nature of data set [12]: Plasma clearance in C57BL/6 mouse at 20 mg/kg, po and 5 mg/kg, iv. It counts as ADME, organism-based. An outline of the steps:
as §1

Data set [13] is filed under the species Rattus norvegicus. Nature of the data set: Analgesic activity against complete Freund's adjuvant-induced Sprague-Dawley rat inflammatory pain assessed as inhibition of chronic paw swelling. It counts as functional. An outline of the steps: (§3)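 Adjuvant-induced arthritis in rats: CFA injected into primary paw on day 0; oral dosing in 0.5% methocel once daily for 9 days starting day 9; secondary paw swelling measured; plasma levels taken 24 h after final dose; n = 7/group; 1-way ANOVA/Dunnett's vs vehicle.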

Data set [14] is filed under the species Rattus norvegicus. In words: Analgesic activity against complete Freund's adjuvant-induced Sprague-Dawley rat inflammatory pain assessed as inhibition of chronic paw swelling at plasma concentration of 4 nM after 24 hrs. It is filed as functional, organism-based. An outline of the steps:
as §3

Data set [15] deals with T3, Prostaglandin E2 receptor EP4 subtype (Homo sapiens, UniProt P35408). Nature of the data set: Antagonist activity at human EP4 receptor expressed in HEK293 cells assessed as inhibition of PGE2-induced cAMP accumulation by scintillation proximity assay. It is filed as functional, cell-based. An outline of the steps:
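HEK 293 cells; inhibition of PGE2-induced cAMP accumulation measured, with and without 10% human serum; means of at least three experiments.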
On the technique in general: Cyclic AMP is a second messenger, typically raised through Gs and lowered through Gi signalling.

For data set [16], the target named is T4, Prostaglandin E2 receptor EP3 subtype (Rattus norvegicus, UniProt P34980).
T4 sequence (P34980 whole entry): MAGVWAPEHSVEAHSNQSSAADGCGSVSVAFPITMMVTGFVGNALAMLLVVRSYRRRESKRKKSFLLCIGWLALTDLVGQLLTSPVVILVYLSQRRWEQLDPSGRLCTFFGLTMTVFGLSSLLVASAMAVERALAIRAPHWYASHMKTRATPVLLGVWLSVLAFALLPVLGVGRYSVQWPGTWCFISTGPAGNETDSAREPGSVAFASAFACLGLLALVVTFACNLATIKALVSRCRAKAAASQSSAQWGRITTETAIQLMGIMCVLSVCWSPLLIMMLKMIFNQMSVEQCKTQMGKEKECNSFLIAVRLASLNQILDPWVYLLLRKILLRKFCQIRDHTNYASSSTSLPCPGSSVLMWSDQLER
Nature of the data set: Displacement of [3H]PGE2 from rat EP3 receptor expressed in HEK293-EBNA cells by scintillation counting. It counts as cell-based. An outline of the steps:
as §2

For data set [17], the target named is T3, Prostaglandin E2 receptor EP4 subtype. In words: Displacement of [3H]PGE2 from human EP4 receptor expressed in HEK293-EBNA cells by scintillation counting in presence of 10% human serum. It is filed as cell-based. In short, it runs like this:
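Radioligand binding on membranes from HEK 293(EBNA) clonal cells overexpressing human EP4, [3H]PGE2 as tracer, run with 10% human serum added to assess serum protein binding; Ki values are means of at least three experiments.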

The nature of data set [18]: Volume of distribution at steady state in C57BL/6 mouse at 20 mg/kg, po and 5 mg/kg, iv. It counts as ADME, organism-based. To be noted: in vivo, read-out: Vdss. In short, it runs like this:
as §1

A short description of data set [19]: Oral bioavailability in cynomolgus monkey at 5 mg/kg. The settings on record: in vivo. It is filed as ADME, organism-based, Macaca fascicularis. In short, it runs like this: as §1
For data set [20], the system named is Cynomolgus monkey. In words: Volume of distribution at steady state in cynomolgus monkey at 5 mg/kg, po and 1 mg/kg, iv. It counts as ADME, organism-based, Macaca fascicularis. The settings on record: in vivo. An outline of the steps: as §1
Data set [21] is described as follows: Oral bioavailability in Sprague-Dawley rat at 20 mg/kg. The settings on record: in vivo. It counts as ADME, organism-based. An outline of the steps:
as §1

Data set [22] can be described thus: Cmax bioavailability in cynomolgus monkey at 5 mg/kg, po. It counts as ADME, organism-based, Macaca fascicularis. The settings on record: in vivo. Also on record: dose 5 mg/kg, route oral. In short, it runs like this:
as §1

T3 sequence (P35408 whole entry): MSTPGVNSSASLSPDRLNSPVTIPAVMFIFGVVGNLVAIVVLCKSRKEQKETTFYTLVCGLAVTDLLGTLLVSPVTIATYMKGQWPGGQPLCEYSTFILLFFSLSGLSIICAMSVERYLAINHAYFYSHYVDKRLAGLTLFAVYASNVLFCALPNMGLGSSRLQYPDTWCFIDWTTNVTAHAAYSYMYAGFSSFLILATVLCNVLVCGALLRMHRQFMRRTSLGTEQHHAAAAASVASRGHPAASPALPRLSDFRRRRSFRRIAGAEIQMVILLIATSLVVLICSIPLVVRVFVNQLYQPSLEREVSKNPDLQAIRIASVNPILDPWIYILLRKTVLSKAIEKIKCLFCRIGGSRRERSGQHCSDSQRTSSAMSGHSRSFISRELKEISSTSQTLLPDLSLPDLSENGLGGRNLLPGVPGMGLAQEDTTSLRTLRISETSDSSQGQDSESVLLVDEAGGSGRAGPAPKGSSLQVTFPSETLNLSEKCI
Sequence of Prostaglandin E2 receptor EP2 subtype (P43116 whole entry): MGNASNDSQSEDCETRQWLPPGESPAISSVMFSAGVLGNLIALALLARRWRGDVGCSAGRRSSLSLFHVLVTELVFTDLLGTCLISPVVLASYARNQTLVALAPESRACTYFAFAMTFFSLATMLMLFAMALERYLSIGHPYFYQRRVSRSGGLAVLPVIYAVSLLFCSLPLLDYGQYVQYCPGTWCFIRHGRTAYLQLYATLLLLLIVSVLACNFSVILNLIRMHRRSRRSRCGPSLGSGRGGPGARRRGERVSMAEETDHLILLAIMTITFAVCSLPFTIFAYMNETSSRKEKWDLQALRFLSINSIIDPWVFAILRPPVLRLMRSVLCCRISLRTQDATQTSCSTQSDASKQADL
Sequence of Prostaglandin F2-alpha receptor (P43088 whole entry): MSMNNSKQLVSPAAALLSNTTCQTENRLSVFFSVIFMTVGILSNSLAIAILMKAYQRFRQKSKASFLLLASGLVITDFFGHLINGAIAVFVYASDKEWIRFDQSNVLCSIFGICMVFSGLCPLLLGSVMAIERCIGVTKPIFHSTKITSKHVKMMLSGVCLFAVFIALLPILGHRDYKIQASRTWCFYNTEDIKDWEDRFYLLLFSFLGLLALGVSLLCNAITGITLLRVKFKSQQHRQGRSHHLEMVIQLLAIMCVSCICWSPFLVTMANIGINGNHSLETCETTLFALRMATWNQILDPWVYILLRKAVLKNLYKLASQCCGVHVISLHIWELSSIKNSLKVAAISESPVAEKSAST

Take `Cc1sc(C)c(C(=O)NC2(c3ccc(C(=O)O)cc3)CC2)c1Cc1ccc(C(F)(F)F)cc1`: the half-life was 4.5 h in [1] and 8.8 h in data set [10]. This compound also showed a t1/2 in the data set with Cynomolgus monkey [2] of 19 h. The values for the clearance in [3] and in data set [12] were 9.2 mL/min/kg and 23 mL/min/kg, respectively. The Ki is over 29000 nM in data set [4]; over 5600 nM in data set [5]; 5900 nM in data set [6]; 0.7 nM in data set [7]; over 24000 nM in data set [9]; 3300 nM in [16]. Also, the inhibition constant (Ki) in [17] came to 0.97 nM. Also, the Vd in [8] turned out to be 0.91 L/kg; in data set [18] it was 7.6 L/kg. For the same compound, the EC50 in the data set on Rattus norvegicus [11] came to 250 nM. Moreover, the ED50 in the data set with Rattus norvegicus [11] (po) was determined as 0.36 mg/kg; in the data set filed under Rattus norvegicus [13] it was 0.02 mg/kg. Further, in the data set filed under Rattus norvegicus [13], the Activity result was “Dose-dependent effect”. For the same compound, the outcome in the data set filed under Rattus norvegicus [14] was Active. For the same compound, the IC50 in [15] turned out to be 2.5 nM. In addition, the bioavailability in data set [19] amounted to 18%; in data set [21] it was 29%. In addition, the Vdss in the data set on Cynomolgus monkey [20] worked out at 7.9 L/kg. Besides, the concentration in data set [22] peaked (Cmax) at 50 nM.
